Measurements from PubChem BioAssay.
The source made the active and inactive calls.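 The calls were made as follows, unless noted: active = visually confirmed hit in the image check and inhibition above 20%; inconclusive = visually confirmed hit but inhibition not above 20%; inactive = no visual hit in the image check.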

Columns and labels:
[1] = inhibitors of TNFa-induced NFkB p65 translocation, primary screen, imaging, HUVEC, MLSMR starter and 10KST1 sets (AID 438;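 active = inhibition above 20% together with a positive visual image hit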;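 also: compound added about 3h40 before a 20 min TNFalpha stimulation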;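 as to inhibition: signal is the nuclear over cytoplasmic p65 intensity ratio per well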); settings: HUVEC TNFa-induced p65 nuclear translocation; cell count: measured here: nuclei count (cytotoxicity indicator), at 2.08 µM; inhibition: at 2 µM, stronger effect = higher value, 0% TNFa-plus-vehicle, 100% no-TNFa wells
[2] = reduction of polyQ htt aggregates in cells – imaging, exon1htt(103Q)mCFP cells, high-content imaging, primary screen (AID 483;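 active = visual image review flags a hit and inhibition of aggregation exceeds 20%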;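 also: compound exposure lasted 3 days before fixation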;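 as to nuclei count: percent of the per-plate median nuclei count of sample wells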); settings: exon1htt(103Q)mCFP cell line, aggregate imaging, at 2 µM; inhibition of aggregation: stronger effect = higher value; nuclei count: measured here: cell count, toxicity
[3] = endothelial E-selectin expression blockers – imaging, HUVEC, immunofluorescence, MLSMR starter and 10KST1 sets, primary screen (AID 487); settings: HUVEC TNFalpha-induced E-selectin immunofluorescence imaging, at 2 µM; inhibition: stronger effect = higher value; nuclei count: measured here: cell number, toxicity;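 as to inhibition: signal is fraction of cell area covered by stained E-selectin grains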;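 as to nuclei count: 100% = median nuclei count of all wells on the same plate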
[4] = biological target: Voltage-gated potassium channel subunit beta-2 (Rattus norvegicus) (UniProt P62483); assay: inhibitors of rat Kvbeta2 reductase activity – biochemical, NADPH fluorescence, primary screen (AID 622;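 active = fluorescence slope higher than the sample average by over 3 SD, cut at about -0.22 in these data, passing the limit was not always enough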;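 also: slope of raw intensity against log time taken from 70 to 1610 s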); settings: recombinant KvBeta, 4-cyanobenzaldehyde reduction, at 10 µM, stronger effect = higher value
[5] = biological target: Voltage-gated potassium channel subunit beta-2 (Rattus norvegicus) (UniProt P62483); assay: enhancers of rat Kvbeta2 NADPH turnover – biochemical, NADPH fluorescence, primary screen (AID 623;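 active = NADPH fluorescence slope more negative than the mean of all samples by about 3 SD, 99.7% confidence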;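 also: fluorescence intensity change per second fitted from 20 to 320 s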); settings: Recombinant KvBeta, NADPH fluorescence decrease slope, 10 min; at 10 µM; stronger effect = lower value
[6] = biological target: Muscarinic acetylcholine receptor M4 (Homo sapiens) (UniProt P08173); assay: M4-linked GIRK flux change, two-sided – cell-based, HEK293 M4/GIRK, thallium flux, BTC-AM, M4 allosteric agonist project, primary screen (AID 625;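 active = fluorescence slope after compound addition differing from the mean of all tested samples at 99.7% confidence, mostly higher but some lower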;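 also: thallium influx through GIRK channels coupled to M4 in HEK293 cells with BTC-AM dye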); settings: at 10 µM, actives lie on both sides
Procedure, shortened: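 Material: HEK293 cells with M4 receptor and GIRK channels; Times: cells overnight at 37 °C, BTC-AM loading 1 h, reads 2 min total; Technique: kinetic BTC-AM fluorescence sampled at 1 Hz, 10 s pre-addition baseline; Read-out basis: slope over 15–24 s of trace normalized to starting intensity; Controls: carbachol positive, DMSO negative.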

[7] = blockers of RIG-like receptor reporter activation – cell-based, Sendai virus stimulus, luciferase, 10K MLSCN set, TLR/RLR signaling modifier project, primary screen (AID 602276;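 active = inhibition at or above 50% at 10 µM; inactive = inhibition below 50%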;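 also: firefly luciferase from ISG56 promoter only with Renilla not read in this screen; 0% = Sendai virus plus DMSO and 100% = medium plus DMSO without virus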); settings: HEK293 RL24 IRF3 luciferase reporter, at 10 µM, stronger effect = higher value
[8] = TLR3 IRF3 reporter activation blockers – cell-based, poly I:C stimulus, luciferase, 10K MLSCN set, primary screen (AID 602277;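 active = inhibition of the reporter signal at or above 50%; inactive = inhibition below 50%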); settings: HEK293-TLR3 RL24 IRF3 luciferase reporter, at 10 µM, stronger effect = higher value

Chain of Voltage-gated potassium channel subunit beta-2 (Rattus norvegicus) (P62483 whole entry, looked up): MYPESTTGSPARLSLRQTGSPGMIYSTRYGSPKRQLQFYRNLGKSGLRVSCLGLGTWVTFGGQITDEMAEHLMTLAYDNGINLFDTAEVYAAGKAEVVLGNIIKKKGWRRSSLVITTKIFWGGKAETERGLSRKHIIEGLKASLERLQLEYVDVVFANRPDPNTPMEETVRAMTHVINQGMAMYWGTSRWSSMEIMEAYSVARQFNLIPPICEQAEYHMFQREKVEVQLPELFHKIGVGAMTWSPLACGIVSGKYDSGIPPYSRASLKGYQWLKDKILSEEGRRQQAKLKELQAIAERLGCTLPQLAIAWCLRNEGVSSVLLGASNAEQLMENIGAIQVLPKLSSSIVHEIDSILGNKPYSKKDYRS
Chain of Muscarinic acetylcholine receptor M4 (Homo sapiens) (P08173 whole entry, looked up): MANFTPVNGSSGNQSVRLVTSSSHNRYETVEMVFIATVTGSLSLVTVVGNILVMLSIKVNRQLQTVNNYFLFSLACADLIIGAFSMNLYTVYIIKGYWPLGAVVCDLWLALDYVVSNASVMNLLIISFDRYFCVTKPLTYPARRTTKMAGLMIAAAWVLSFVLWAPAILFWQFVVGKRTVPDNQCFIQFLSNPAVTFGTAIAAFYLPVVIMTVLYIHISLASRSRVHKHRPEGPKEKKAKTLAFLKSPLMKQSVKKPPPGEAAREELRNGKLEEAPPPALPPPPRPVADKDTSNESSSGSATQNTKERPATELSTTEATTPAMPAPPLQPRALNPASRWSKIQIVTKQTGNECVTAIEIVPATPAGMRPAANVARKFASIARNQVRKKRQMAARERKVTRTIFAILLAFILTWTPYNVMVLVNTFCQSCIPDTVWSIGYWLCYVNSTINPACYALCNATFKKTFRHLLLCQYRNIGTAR

| SMILES | cell count [1] | inhibition [1] | inhibition of aggregation [2] | nuclei count [2] | inhibition [3] | nuclei count [3] | fluorescence slope [4] | NADPH fluorescence slope [5] | fluorescence slope [6] | inhibition [7] | inhibition [8] |
| --- | --- | --- | --- | --- | --- | --- | --- | --- | --- | --- | --- |
| Fc1c(F)c(F)c(CSc2nc3ccccc3[nH]2)c(F)c1F | 423 | 0% (inactive) | 28.9% (inactive) | 82.8% | -40.6% (inactive) | 86.2% | -0.562 (inactive) | -3.7e-05 (inactive) | 0.0075 (inactive) | -6.35% (inactive) | -46.6% (inactive) |
| CCOC(=O)c1cccc(NC(=O)Cn2cnc3c2c(=O)n(C)c(=O)n3C)c1 | 467 | 10.1% (inactive) | 2.8% (inactive) | 123% | 2.2% (inactive) | 114% | -0.261 (inactive) | -7e-06 (inactive) | 0.00582 (inactive) | -6.03% (inactive) | -6.74% (inactive) |
| Cc1ccc(S(=O)(=O)NCCCCC(NC(=O)OC(C)(C)C)C(=O)O)cc1 (centres undefined) (tested in a mixture with another compound) | 631 | 1.1% (inactive) | 5.6% (inactive) | 99.5% | 34.4% (inactive) | 95.6% | -0.6 (inactive) | -3.1e-06 (inactive) | 0.00344 (inactive) | 15.2% (inactive) | 13.1% (inactive) |
| Cc1ccc(SCCNS(=O)(=O)c2ccc(F)cc2)cc1 | 348 | 4% (inactive) | -4.1% (inactive) | 106% | -53.9% (inactive) | 122% | -0.55 (inactive) | -3.1e-05 (inactive) | 0.0043 (inactive) | 8.34% (inactive) | 12.7% (inactive) |
| O=C(O)c1cc2c([nH]c1=O)CCCC2 | 661 | -18.4% (inactive) | 24.5% (inactive) | 96.3% | -0.2% (inactive) | 100% | -0.585 (inactive) | 2.3e-05 (inactive) | 0.00466 (inactive) | 13.7% (inactive) | 24.4% (inactive) |
| Cc1c(C(=O)O)oc2ccc(S(=O)(=O)NCCC3=CCCCC3)cc12 | 652 | 9.2% (inactive) | 5% (inactive) | 88% | -36.3% (inactive) | 114% | -0.454 (inactive) | 4.4e-05 (inactive) | 0.0068 (inactive) | 3.33% (inactive) | 15.9% (inactive) |
| CC1CCN(C(=O)c2ccc(C(=O)N3CCC(C)CC3)cc2)CC1 | 348 | 4.7% (inactive) | 2.4% (inactive) | 95.8% | 33.2% (inactive) | 76.8% | -0.459 (inactive) | -3e-05 (inactive) | 0.00464 (inactive) | 12.9% (inactive) | 12.8% (inactive) |
| CC(C)=CC/C=C1\CCC(C(=O)O)C(C(=O)O)C1 (centres undefined) | 661 | -6.8% (inactive) | -3.8% (inactive) | 116% | -30.8% (inactive) | 100% | -0.52 (inactive) | -1.4e-05 (inactive) | 0.00515 (inactive) | 15.6% (inactive) | 13.1% (inactive) |
| COc1ccc(N2C(=O)C3CCCN3C2c2ccc(F)cc2)cc1Cl (centres undefined) | 412 | -2.7% (inactive) | -12.9% (inactive) | 101% | 18.5% (inactive) | 89.1% | -0.538 (inactive) | -1.5e-05 (inactive) | 0.00539 (inactive) | 7.49% (inactive) | 14.6% (inactive) |
| CCN(CC)c1ccc2c(c1)CCCN2 | 669 | 6.8% (inactive) | 2.8% (inactive) | 91% | -36.1% (inactive) | 126% | -0.559 (inactive) | 3.7e-05 (inactive) | 0.00991 (inactive) | 8.33% (inactive) | 1.7% (inactive) |
| COCCNC(=O)C(C)OC(=O)c1nsc(Cl)c1Cl (centres undefined) | 551 | -8.3% (inactive) | 0.5% (inactive) | 101% | -45.1% (inactive) | 115% | -0.317 (inactive) | 1e-05 (inactive) | 0.00545 (inactive) | -6.04% (inactive) | -22% (inactive) |
| CC1(c2ccncc2)Nc2ccccc2-c2nc3ccccc3n21 (centres undefined) | 394 | -13.4% (inactive) | 6.2% (inactive) | 69.9% | -182% (inactive) | 122% | -0.454 (inactive) | -2.1e-05 (inactive) | 0.00581 (inactive) | 6.46% (inactive) | -10% (inactive) |
| COc1cc(C(=O)N2CCCC(c3nc(-c4cccs4)no3)C2)cc(OC)c1OC (centres undefined) | 709 | -19.4% (inactive) | 4.4% (inactive) | 89% | -30.6% (inactive) | 101% | -0.508 (inactive) | -0.000226 (inactive) | 0.00584 (inactive) | 13.5% (inactive) | 12.8% (inactive) |
| O=C(CCC(=O)N1CCN(S(=O)(=O)c2ccccc2)CC1)c1cccs1 | 633 | -1.3% (inactive) | -22.1% (inactive) | 102% | -176% (inactive) | 153% | -0.568 (inactive) | -7e-05 (inactive) | 0.00592 (inactive) | -5.43% (inactive) | -3.56% (inactive) |
| Cc1cc(OC(=O)N2CCOCC2)cc(C)c1Cl | 309 | -12.3% (inactive) | -22.3% (inactive) | 114% | -50% (inactive) | 130% | -0.444 (inactive) | 5.1e-05 (inactive) | 0.00877 (inactive) | -13.8% (inactive) | 99.2% (active) |
| Cc1ccc(S(=O)(=O)N(CC(=O)N2CCC(C(N)=O)CC2)c2cccc(C(F)(F)F)c2)cc1 | 327 | 1% (inactive) | -0.2% (inactive) | 112% | -15.7% (inactive) | 114% | -0.556 (inactive) | 5.5e-06 (inactive) | 0.00443 (inactive) | 25.2% (inactive) | 25.1% (inactive) |
| CC(C)(C)SCCNC(=O)COc1ccccc1 | 368 | -2.3% (inactive) | 16.8% (inactive) | 91.5% | -16.9% (inactive) | 110% | -0.32 (inactive) | -4.6e-05 (inactive) | 0.00624 (inactive) | 1.01% (inactive) | -18% (inactive) |
| CCc1ccccc1N=C1SCC(=O)N1C | 368 | -8.5% (inactive) | 19.1% (inactive) | 69.3% | -50.2% (inactive) | 111% | -0.412 (inactive) | 7.8e-05 (inactive) | 0.00583 (inactive) | 6.15% (inactive) | 13.2% (inactive) |
| C=CCNC(=O)CNS(=O)(=O)c1ccc(F)cc1 | 443 | -2.6% (inactive) | 11.8% (inactive) | 73.9% | 36.9% (inactive) | 88% | -0.592 (inactive) | 1e-05 (inactive) | 0.00626 (inactive) | 19.3% (inactive) | 45.8% (inactive) |
